This note sets out measurements from ChEMBL document CHEMBL4052815, “Amphiphilic Modulation of Glycosylated Antitumor Ether Lipids Results in a Potent Triamino Scaffold against Epithelial Cancer Cell Lines and BT474 Cancer Stem Cells” (J Med Chem, 2017).

Calls of active or inactive are those of the source. The rule behind the calls is not given here.

The test system of series [1] is JIMT-1. Put plainly: Cytotoxicity against human JIMT1 cells assessed as decrease in cell viability after 48 hrs by MTS assay. Type of series: functional. The note with it: JIMT-1, 48 h. A digest of the protocol: (§1)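 Cells grown at 37 °C, 5% CO2, with 10% FBS and penicillin/streptomycin: MDA-MB-231, JIMT1 and DU145 in DMEM, PC3 in F12K, BT474 in Hybricare, MiaPaCa2 in DMEM plus 2.5% horse serum. Cells (7500–9000/well) were plated for 24 h, then exposed to 0–20 µM for 48 h. MTS was added for 1–4 h and OD490 read, blank-subtracted, relative to vehicle. CC50 was read from plots; mean ± SD, six independent determinations.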
A general note: Tetrazolium dyes change colour on reduction, which living cells bring about.

Series [2] deals with BT-474. Put plainly: Cytotoxicity against human BT474 cancer stem cell spheroids assessed as decrease in cell viability up to 20 uM after 3 days by MTS assay.
A further series concerns PC-3. Put plainly: Cytotoxicity against human PC3 cells assessed as decrease in cell viability after 48 hrs by MTS assay. Format: functional. The note with it: PC-3, 48 h. The procedure, abridged: as §1
The next series deals with MIA PaCa-2. Put plainly: Cytotoxicity against human MIAPaCa2 cells assessed as decrease in cell viability after 48 hrs by MTS assay. Type of series: functional. Conditions: MIA PaCa-2, 48 h. The procedure, abridged: as §1
The subject of series [3] is DU-145. Put plainly: Cytotoxicity against human DU145 cells assessed as decrease in cell viability after 48 hrs by MTS assay. Format: functional. Conditions: DU-145, 48 h. A digest of the protocol:
as §1

Series [4] relates to BT-474. Put plainly: Induction of disintegration of human BT474 cancer stem cell spheroids at 7.5 uM after 3 days by microscopic method. Type of series: functional, cell-based. A digest of the protocol:
(§2)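 BT474 stem-cell spheroids (ALDH1-sorted, formed over 6 days in Mammocult on ultra-low adhesion plates) exposed to 0, 7.5 or 20 µM for 3 days. Integrity was judged by light microscopy at ×10 against untreated spheroid wells.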

In series [5] the test system is BT-474. Put plainly: Induction of disintegration of human BT474 cancer stem cell spheroids at 20 uM after 3 days by microscopic method. Format: functional, cell-based. A digest of the protocol:
as §2

The subject of series [6] is BT-474. Put plainly: Cytotoxicity against human BT474 cells assessed as decrease in cell viability after 48 hrs by MTS assay. Type of series: functional. The note with it: BT-474, 48 h. The procedure, abridged: as §1
A short description of series [7]: Chemical stability of compound in aqueous DMSO solution at pH 2 to 3 at 30 uM after 1 week. Type of series: physicochemical. Conditions: buffer, pH 2, 168 h. A digest of the protocol:
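Tested as the TFA salt at 30 µM in aqueous DMSO, pH 2-3, and held for at least one week.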

For a further series, the system named is MDA-MB-231. Put plainly: Cytotoxicity against human MDA-MB-231 cells assessed as decrease in cell viability after 48 hrs by MTS assay. Conditions: MDA-MB-231, 48 h. Format: functional. A digest of the protocol: as §1
Series [8] has as its system JIMT-1. Put plainly: Cytotoxicity against human JIMT1 cells assessed as decrease in cell viability at 2 to 8 uM in presence of pan-caspase inhibitor Q-VD-OPh after 48 hrs by MTS assay. Format: functional, cell-based. A digest of the protocol: (§3)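 DU145 or JIMT1 cells seeded for 24 h, then given 40 µM pan-caspase inhibitor along with varying compound concentrations. Incubation continued 48 h, then MTS (20% v/v) for 1–4 h, OD490 read. Values are blank-subtracted and relative to vehicle controls; mean ± SD.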

For series [9], the system named is DU-145. Put plainly: Cytotoxicity against human DU145 cells assessed as decrease in cell viability at 2 to 8 uM in presence of pan-caspase inhibitor Q-VD-OPh after 48 hrs by MTS assay. Format: functional, cell-based. A digest of the protocol:
as §3

Series [10] has as its system BT-474. Put plainly: Cytotoxicity against human BT474 cancer stem cell spheroids assessed as cell viability at 20 uM after 3 days by MTS assay relative to control. Conditions: BT-474, 72 h.
Series [11] has as its system BT-474. Put plainly: Cytotoxicity against human BT474 cancer stem cell spheroids assessed as decrease in cell viability at 2 to 10 uM after 3 days by MTS assay.

`CCCCCCCCCCCCCCN` [TETRADECYLAMINE]: the CC50 in the series on JIMT-1 [1] was found to be 27 µM; in the series on PC-3, 24 µM; in the series on MIA PaCa-2 it was 18 µM; in the series with DU-145 [3] it was 16.5 µM. Further, the outcome in the series on BT-474 [2], in the series on BT-474 [4] and with BT-474 [5] was inactive.

Turning to `CCCCCCCCCCCCCCCCOC[C@H](CO[C@@H]1O[C@H](CNCCCCCCCCCCCCNC(=O)CCCc2ccc(N(CCCl)CCCl)cc2)[C@@H](O)[C@H](O)[C@H]1N)OC.O=C(O)C(F)(F)F.O=C(O)C(F)(F)F`, the CC50 with BT-474 [6] is 13 µM; with JIMT-1 [1], 16 µM; in the series with PC-3, over 20 µM; in the series with MIA PaCa-2 it was over 20 µM; with MDA-MB-231 it was 10.5 µM; in the series on DU-145 [3], over 20 µM. For the same compound, the Stability entry in [7] was “Stable”.

For the compound `COc1cccc2c1C(=O)c1c(O)c3c(c(O)c1C2=O)C[C@@](O)(C(=O)CO)C[C@@H]3O[C@H]1C[C@H](N)[C@H](O)[C@H](C)O1`, the result with JIMT-1 [8], with BT-474 [4] and in the series with DU-145 [9] was inactive. Also, the outcome with BT-474 [2] was Active.

Turning to `CCCCCCCCCCCCCCCCOC[C@H](CO[C@@H]1O[C@H](CN)[C@@H](O)[C@H](O)[C@H]1NCCCCCCCCCCCCN)OC`, the CC50 in the series on BT-474 [6] turned out to be 13.5 µM; in the series with JIMT-1 [1] it was 8 µM; in the series on PC-3, 8.5 µM; in the series on MIA PaCa-2 it was 8.5 µM; in the series on MDA-MB-231, 5.5 µM; in the series with DU-145 [3] it was 7.5 µM. Further, in the series with BT-474 [10], the viability at 20 µM amounted to 0%. Also, the result in the series with BT-474 [4] and with BT-474 [5] was Active.

Consider `CCCCCCCCCCCCCCCCOC[C@H](CO[C@@H]1O[C@H](CN)[C@@H](O)[C@H](O)[C@H]1NCCCN)OC`, for which the CC50 in the series on BT-474 [6] is over 20 µM; with JIMT-1 [1] it was 12.5 µM; in the series on PC-3, 14.5 µM; in the series with MIA PaCa-2, 14.5 µM; in the series with MDA-MB-231 it was 17.5 µM; with DU-145 [3] it was 18.5 µM. Further, in the series with BT-474 [10], the viability at 20 µM turned out to be 0%. Moreover, the outcome in the series on BT-474 [4] was Active. In addition, the result in the series with BT-474 [5] was inactive.

Regarding `CCCCCCCCCCCCCCCCOC[C@H](CO[C@@H]1O[C@H](CNCCCN)[C@@H](O)[C@H](O)[C@H]1N)OC`, the CC50 in the series on BT-474 [6] is over 20 µM; in the series with JIMT-1 [1] it was 13.5 µM; with PC-3, 12.5 µM; in the series with MIA PaCa-2, 18.5 µM; in the series with MDA-MB-231, 13.5 µM; in the series with DU-145 [3], 16.5 µM. For the same compound, the viability at 20 µM with BT-474 [10] came out at 0%. The outcome with BT-474 [4] was Active. Moreover, the result in the series with BT-474 [5] was inactive.

For the compound `NCCCCCCCCCCCCO[C@@H]1O[C@H](CN)[C@@H](O)[C@H](O)[C@H]1N`, the cytotoxic concentration (CC50) with BT-474 [6], in the series with JIMT-1 [1], in the series with PC-3, in the series with MIA PaCa-2, in the series on MDA-MB-231 and with DU-145 [3] was over 20 µM throughout. Also, the outcome in the series with BT-474 [2], in the series with BT-474 [4] and with BT-474 [5] was inactive.

On to `CCCCCCCCCCCCCCCCOC[C@H](CO[C@@H]1O[C@H](CO)[C@@H](O)[C@H](O)[C@H]1N)OC`, for which the CC50 with BT-474 [6] came out at 8 µM; with JIMT-1 [1] it was 9 µM; in the series on PC-3, 13.5 µM; with MIA PaCa-2 it was 9 µM; in the series on MDA-MB-231, 7.1 µM; in the series with DU-145 [3], 10 µM. Moreover, in the series on BT-474 [11], the result was Active.

With `CC[C@@H](C(=O)[C@@H](C)[C@@H](O)[C@H](C)[C@@H]1O[C@@H]([C@@H](CC)C(=O)O)CC[C@@H]1C)[C@H]1O[C@]2(C=C[C@@H](O)[C@]3(CC[C@@](C)([C@H]4CC[C@](O)(CC)[C@H](C)O4)O3)O2)[C@H](C)C[C@@H]1C`, the result in the series with BT-474 [4] was inactive. Moreover, the outcome in the series with BT-474 [5] was Active.

With `O=C(O)CCCc1ccc(N(CCCl)CCCl)cc1` [CHLORAMBUCIL], the CC50 in the series with BT-474 [6], in the series on JIMT-1 [1], in the series with PC-3, in the series with MIA PaCa-2, in the series on MDA-MB-231 and with DU-145 [3] was over 150 µM throughout.

Take `CCCCCCCCCCCCCCCCOC[C@@H](COC1O[C@H](CN)[C@@H](O)[C@H](O)[C@H]1N)OC` (stereo not given in full): the result in the series with BT-474 [11] was Active.

As a reminder, the CC50 is the concentration at which the toxic effect on the cells reaches its halfway point. The term viability denotes a read-out of living cells in per cent, often relative to untreated cells.
